# ChEMBL document CHEMBL4725346, “Syntheses and Evaluation of New Bisacridine Derivatives for Dual Binding of G-Quadruplex and i-Motif in Regulating Oncogene c-myc Expression” (J Med Chem, 2020)
# Active and inactive are the calls of the source. The calls are words filed in the database; no cut-off is given here.
# Tests used:
# Quadruplex DNA [1] = assay: Binding affinity to c-myc promoter G-quadruplex/i-motif in human SiHa cells assessed as reduction in c-myc expression at 5 uM incubated for 24 hrs by Western blot analysis; format: cell-based; design: scale not given: the % may be the effect or the level left
# SiHa [2] = assay: Induction of cell cycle arrest in human SiHa cells assessed as accumulation of cells at G0/G1 phase at 0.30 uM after 24 hrs by propidium iodide staining based flow cytometry (reference value: 42.28%); format: functional; conditions: dose 0.3 µM
# Raji = assay: Induction of cell cycle arrest in human Raji cells assessed as accumulation of cells at G2/M phase at 0.15 to 0.6 uM after 24 hrs by propidium iodide staining based flow cytometry; format: functional; conditions: dose microM 0.15-0.6, time 24.0 hrs
# [3] = Toxicity in BALB/c nude mouse xenografted with human SiHa cells assessed as effect on body weight at 15 mg/kg, ip administered once per 2 days for 18 days; format: organism-based; conditions: in vivo, 432 h, time 18 day
# In short: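 SiHa tumour fragments passaged from donor mice implanted in the underarm of female BALB/c nude mice (six per group). Compound given at 15 mg/kg ip once every two days for 18 days, with saline and cisplatin 0.2 mg/kg control groups. Body weight recorded every two days; at day 18 mice were sacrificed and organs weighed.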
# SiHa [4] = assay: Induction of cell cycle arrest in human SiHa cells assessed as accumulation of cells at G2/M phase at 0.15 uM after 24 hrs by propidium iodide staining based flow cytometry (reference value: 29.71%); format: functional
# A549 = assay: Antiproliferative activity against human A549 cells after 48 hrs by MTT assay; format: functional, cell-based; conditions: A549, 48 h
# In short: (§1)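 Cells seeded at 5.0×10^3 per well, pre-incubated 12 h at 37 °C, 5% CO2, then exposed to compounds for 48 h; DMSO-only control. MTT (2.5 mg/mL) added for 4 h, formazan dissolved in DMSO, absorbance at 570 nm. Each dose tested in triplicate; IC50 from percentage survival relative to negative control.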
# [5] = Stabilization of c-myc promoter i-motif DNA Py33 (unknown origin) assessed as decrease in positive peak intensity at pH 5.5 measured at 288 nanometer by CD spectroscopy
# In short: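 Py33 at 1 µM in 1× BPES pH 5.5 (pH 6.8 random-coil reference), with or without ligand. Annealed at 95 °C for 5 min, cooled, kept at 4 °C overnight. CD spectra in a 4 mm cuvette over 230–350 nm, three scans averaged, buffer-corrected; peaks followed at 288 and 260 nm.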
# SiHa [6] = assay: Induction of apoptosis in human SiHa cells assessed as late apoptotic cells at 1.2 uM after 24 hrs by annexin V/FITC-propidium iodide staining-based flow cytometric method ( Rvb = 0.4%); format: functional
# Quadruplex DNA [7] = assay: Binding affinity to c-myc promoter G-quadruplex/i-motif in human SiHa cells assessed as reduction in c-myc expression at 2.5 uM incubated for 24 hrs by Western blot analysis; format: cell-based; design: scale not given: the % may be the effect or the level left
# In short: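 SiHa cells treated 24 h at 0, 0.625, 1.25 and 2.5 μM, then lysed in buffer with 1 mM PMSF. Protein measured by BCA, equal loads run on 8% gel and blotted to PVDF. Probed with anti-c-MYC and anti-β-actin (loading control), HRP anti-rabbit secondary, chemiluminescence read-out.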
# Quadruplex DNA [8] = assay: Binding affinity to c-myc wild-type promoter G-quadruplex/i-motif (unknown origin) expressed in human SiHa cells assessed as reduction in c-myc transcription by measuring decrease in ratio of renilla/firefly luciferase activity at 1/3 IC50 after 48 hrs by dual-luciferase reporter assay; format: cell-based
# In short: (§2)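 SiHa cells transfected with 200 ng psiCHECK2 plasmid carrying wild-type, mutant or deleted c-myc promoter. Compounds added 8 h after transfection, then incubated 48 h at 37 °C. Cells washed with ice-cold PBS; Renilla/firefly activity ratio read by dual-luciferase assay.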
# Quadruplex DNA [9] = assay: Binding affinity to c-myc wild-type promoter G-quadruplex/i-motif (unknown origin) expressed in human SiHa cells assessed as reduction in c-myc transcription by measuring decrease in ratio of renilla/firefly luciferase activity after 48 hrs by dual-luciferase reporter assay; format: cell-based; conditions: dose microM 0.025-0.1, time 48.0 hrs; in short: as §2
# SiHa [10] = assay: Induction of cell cycle arrest in human SiHa cells assessed as accumulation of cells at G0/G1 phase at 0.60 uM after 24 hrs by propidium iodide staining based flow cytometry (reference value: 42.28%); format: functional; conditions: dose 0.6 µM
# [11] = Binding affinity to 5'-biotin labeled c-myc promoter i-motif DNA Py33 (unknown origin) by surface plasmon resonance method
# In short: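 SPR: 5'-biotin DNA diluted to 1 μM and captured (1000 RU) on a sensor chip, with a blank cell as reference. Running buffers: Py33 in 20 mM MES pH 5.8, 100 mM KCl, 0.05% Tween-20; Pu27 and duplex in 50 mM Tris-HCl pH 7.4, 100 mM KCl. Six ligand concentrations serially diluted from DMSO stock. Association 260 s, dissociation 300 s at 25 °C; NaOH regeneration; blank sensorgrams subtracted.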
# SiHa [12] = assay: Induction of apoptosis in human SiHa cells assessed as necrotic cells at 1.2 uM after 24 hrs by annexin V/FITC-propidium iodide staining-based flow cytometric method ( Rvb = 0.1%); format: functional
# SiHa [13] = assay: Induction of apoptosis in human SiHa cells assessed as increase in cleaved caspase-7 level incubated for 24 hrs by Western blot analysis; format: functional, cell-based; conditions: dose microM 0.6-2.4, time 24.0 hrs
# HeLa = assay: Antiproliferative activity against human Hela cells after 48 hrs by MTT assay; format: functional, cell-based; in short: as §1
structure (smiles),measurement,setting,value
Cc1ccc2nc3ccc(C)cc3c(NCCCNCCNCCCNc3c4cc(C)ccc4nc4ccc(C)cc34)c2c1,Activity,Quadruplex DNA [1],< 92.2%
same,Activity,SiHa [2],30.44%
same,Activity,Raji,Active
same,Activity,[3],Non-Toxic
same,Activity,SiHa [4],34.13%
same,IC50,A549,180 nM
same,Activity,[5],Active
same,Activity,SiHa [6],18.7%
same,Activity,Quadruplex DNA [7],< 73.9%
same,Activity,Quadruplex DNA [8],Active
same,Activity,Quadruplex DNA [9],Dose-dependent effect
same,Activity,SiHa [10],16.87%
same,Kd,[11],2400 nM
same,Activity,SiHa [12],4.6%
same,Activity,SiHa [13],Dose-dependent effect
same,IC50,HeLa,450 nM
